# Insulin prom inh – TRM-6 insulin promoter activity inhibition. 130,000 tested, 0.9% active. inhibition, % at 2 µM. AID 1273. TRM-6 cells (human fetal islet line), insulin promoter-eGFP reporter, imaging; reporter expression induced with tamoxifen;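 active = inhibition above the mean plus 3 SD, with well images judged a real hit on visual review, cut at about 60% in these data, passing the limit was not always enough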
# Mdm2 ligase inh – Mdm2 E3 ligase (human) inhibition | AID 1230 | signal enhancement, % at 5 µM | Q00987 | cell-based MDM2 ubiquitination luciferase reporter, 2 h; 0 = plate control, 100 = twice control, blank-subtracted | 210,000 tested, 0.11% active;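 active = signal enhancement of 30% or more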;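 also: luminescence tracks abundance of the self-degrading MDM2-luciferase fusion protein; higher signal means inhibition of MDM2 E3 ligase activity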
# Target sequence (Q00987 whole entry, looked up, the tested form may be a part): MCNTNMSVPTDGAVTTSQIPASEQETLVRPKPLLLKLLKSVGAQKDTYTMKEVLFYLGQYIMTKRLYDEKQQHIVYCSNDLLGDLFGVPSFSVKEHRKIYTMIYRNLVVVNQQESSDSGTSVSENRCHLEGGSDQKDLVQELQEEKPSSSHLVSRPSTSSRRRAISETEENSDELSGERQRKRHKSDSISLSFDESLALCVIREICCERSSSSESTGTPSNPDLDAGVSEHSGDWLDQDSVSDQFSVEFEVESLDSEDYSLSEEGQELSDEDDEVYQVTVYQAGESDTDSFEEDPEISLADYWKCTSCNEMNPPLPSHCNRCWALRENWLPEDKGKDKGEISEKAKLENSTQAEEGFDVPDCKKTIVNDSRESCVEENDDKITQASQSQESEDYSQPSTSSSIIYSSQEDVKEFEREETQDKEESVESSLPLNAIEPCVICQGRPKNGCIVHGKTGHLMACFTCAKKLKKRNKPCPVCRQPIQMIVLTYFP
#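 Material: stable MDM2–luciferase fusion reporter cells / Quantity: 2000 cells/well / Dosing: single 5 µM compound dose, 0.2% final DMSO / Buffer or medium: DMEM / Schedule: 4 h cell settling then 2 h compound exposure, 37 °C / Detection: luminescence with SteadyLite reagent, 15 min at room temperature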
# Yeast growth inh – yeast BB579 growth reduction in restrictive medium; S. cerevisiae BB579 growth, OD615, 48 h; inhibition, % at 10 µM; 140,000 tested, 0.51% active; AID 804;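 active = inhibition above a set limit, 3 SD over the mean compound inhibition, cut at about 44% in these data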
#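 Assay system: S. cerevisiae DeaD strain BB579 yeast. Medium: CSMM-D restrictive synthetic medium containing dextrose (glucose). Times: 4 h cell preincubation, 48 h compound exposure, 30 °C humidified. Signal: OD615 turbidity measurement. Benchmarks: positive control amphotericin B 10 µg/mL.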
# Measles CPE – protection of cells from measles virus; Measles virus-infected cells, CPE protection, absorbance; protection (pct of control), % at 4 µM; 140,000 tested, 1.5% active; AID 841; in the data active = protection mostly above about 24%, no sharp cut-off; inactive = mostly below about 26%
# RAM inhibit – blocks the yeast RAM network. S. cerevisiae dse1pr::URA3 reporter, 5-FOA growth OD615, 2 d; analog-sensitive cbk1-as2 kinase mutant strain. inhibition, % at 50 µM. 190,000 tested, 1.8% active. AID 868;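 active = inhibition above a set limit, 3 SD over mean compound inhibition, cut at about 8.4% in these data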;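 also: inhibition rescues growth on 5-FOA so higher OD means more RAM inhibition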
# Yeast life ext – yeast lifespan extension; S. cerevisiae growth with nicotinamide, OD615; deaD strain in restrictive glucose medium; inhibition of the nicotinamide effect, % at 10 µM; 130,000 tested, 0.68% active; AID 775;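 active = inhibition above a set limit, placed 3 SD over the median of all compounds, cut at about 26% in these data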
#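 Assay system: engineered S. cerevisiae DeaD replicative-lifespan strain, galactose-grown log-phase cells; Buffer or medium: CSMM-D glucose medium, restrictive; Probe or stimulus: nicotinamide 1.5 mM; Compound: single dose 10 µM compound, 0.25% DMSO; Schedule: 4 h preincubation then 48 h treatment at 30 °C; Technique: OD615 measurement.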
# Hits are given with their value; i = inactive; nt = no result given. Shown are actives, neighbours in structure and some others; about 4% of the full set was active somewhere.
SMILES,Insulin prom inh,Mdm2 ligase inh,Yeast growth inh,Measles CPE,RAM inhibit,Yeast life ext
CC(C)NC(=S)N/N=C/c1sc(N2CCCCC2)nc1-c1cccs1,i,nt,i,i,i,i
CCCCNC(=O)CCc1nc2cccnc2n1Cc1ccc(OC)cc1,83,i,i,i,i,i
CCOc1ccccc1NC1=C(Cl)C(=O)N(Cc2ccccc2)C1=O,i,i,i,i,10.6,i
COc1cccc(NC(=O)NCc2ccccc2F)c1,i,i,nt,nt,i,nt
Cc1ccc(S(=O)(=O)N2CCC(=O)N(C(COCc3cccc(C(F)(F)F)c3)Cc3ccccc3)CC2)cc1 (stereo not given),i,nt,i,i,9.8,i
CC12CCC(C(=O)Nc3nc4ccc(Br)cc4s3)(OC1=O)C2(C)C (stereo not given),nt,i,nt,nt,i,nt
O=C(C1CC(c2ccccc2O)=NO1)N1CCc2ccccc2C1 (stereo not given),i,i,i,47,i,i
COc1cc2ccccc2cc1C(=O)NC(=S)Nc1cccc(C(=O)O)c1,nt,i,nt,nt,8.9,nt
O=C(NN1C(=O)c2ccccc2C1=O)c1ccncc1,nt,i,nt,nt,i,nt
CCOc1cc(/C=C2\SC(=S)N(C(C(=O)O)c3ccccc3)C2=O)ccc1O (stereo not given),nt,i,nt,nt,nt,nt
ClCc1ncc(-c2ccc(Cl)cc2)o1,i,i,nt,nt,i,nt
NNC(=O)c1cccc(COc2ccc3c(c2)CCC3)c1,i,i,51,i,i,i
CCOC(=O)N1CCC(Nc2nc3ccccc3n3nnnc23)CC1,i,i,i,34,i,i
CC(=O)Nc1nc(N2C(=O)c3ccccc3C2=O)n(-c2ccccc2)n1,76.3,i,i,i,i,i
CCOc1ccccc1Nc1nc2ccccc2n1C(C)C,i,i,nt,nt,i,nt
C/C(CC(=O)Nc1ccc(Cl)cn1)=N\NC(=O)Cc1cccs1,nt,i,nt,nt,nt,nt
COCCn1nnnc1CN1CCC(Cc2ccccc2)CC1,i,i,i,i,i,i
CN1C(=O)c2cccc3c(Cl)ccc(c23)C1=O,i,i,61,i,i,i
Cc1cc(/C=C2\SC(=Nc3ccccc3)NC2=O)c(C)n1-c1ccc(S(N)(=O)=O)cc1,i,i,i,i,i,i
CCOC(=O)C1CCCN(C(=O)CSc2ccc(NC(C)=O)cc2)C1 (stereo not given),i,i,nt,nt,i,nt
COc1ccc(C(=O)NC(=S)SCC(=O)O)cc1,nt,i,nt,nt,nt,nt
Cc1cccc(-c2noc(CN(C)S(=O)(=O)c3cc(Cl)ccc3Cl)n2)c1,i,i,i,i,8.6,i
COc1ccc(-c2nnc(SCC(=O)Nc3cc(C)on3)o2)cc1,i,i,nt,nt,i,nt
c1ccc(-c2nc(-n3ccnc3)nc(-n3ccnc3)n2)cc1,i,i,74,i,i,i
CSCCC(NS(=O)(=O)c1ccc(Cl)cc1)C(=O)OCc1cccc(Cl)c1 (stereo not given),i,i,i,i,8.5,i
SMILES,Insulin prom inh,Mdm2 ligase inh,Yeast growth inh,Measles CPE,RAM inhibit,Yeast life ext
COC(=O)c1ccccc1NC(=O)C1CC(=O)N(c2ccc(C)c(C)c2)C1 (stereo not given),i,i,i,i,i,i
Cc1ccc(S(=O)(=O)N(CC(=O)Nc2cccc(N(C)S(C)(=O)=O)c2)c2ccc(Cl)c(Cl)c2)cc1,i,i,i,i,i,i
CCc1c(C)c(C#N)c2nc3ccccc3n2c1-n1nc(C)cc1C,i,i,i,i,i,i
CCSc1ccc2cc(OC)ccc2[n+]1CC,nt,i,nt,nt,i,nt
CCS(=O)(=O)N1CCC(c2nc(-c3ccc(C)cc3)no2)CC1,nt,i,i,i,i,59.9
Cc1ccc(NC(=O)CSc2nccn2C)cc1S(=O)(=O)N1CCOCC1,i,i,i,i,i,i
CCSc1nc2ccccc2n1CC(N)=O,i,i,i,i,i,i
COCC(C)n1c(C)cc(C(=O)Cn2c(=O)oc3ccccc32)c1C (stereo not given),78.6,i,i,i,i,i
CC(NC(=O)c1ccc(C23CC4CC(CC(C4)C2)C3)cc1)C(=O)O (stereo not given),i,i,nt,nt,i,nt
O=C(CN(CCc1ccccc1)C(=O)CNS(=O)(=O)c1ccc(F)cc1)NCC1CCCO1 (stereo not given),nt,i,i,33,i,i
Cc1ccc2cc(C)c3nnc(SCC(=O)c4cccs4)n3c2c1C,i,i,i,i,i,i
Cc1cc2[nH]c(=O)c3ccccc3n2n1,83.3,i,i,i,i,i
CC(C)(C)C(=O)COC(=O)c1ccc(O)cc1,i,i,i,55,i,i
Cc1ccc(NC(=O)CN2CCN(CCN=CC3=C(O)CC(c4ccccc4)CC3=O)CC2)cc1 (stereo not given),i,i,i,i,i,60.4
COC(=O)NCC12CC3CC(C1)CC(CNC(=O)OC)(C3)C2,i,i,i,i,i,37.2
CCOC(=O)CSc1nc(-c2ccccc2)nc2c1oc1ccccc12,i,i,i,i,i,i
O=C1OC2CC3CC1CC(O)(C3)C2 (stereo not given),85.7,i,i,i,i,i
CSCCC(NS(=O)(=O)c1ccc(Br)cc1)C(=O)OCC(=O)NC1CC1 (stereo not given),83.3,i,nt,nt,i,nt
CCn1cc(CNCc2cn(C)nc2-c2ccc(C3CCCCC3)cc2)cn1,nt,i,nt,nt,i,nt
Cc1cc(C)c2nc(SCC(=O)NCCC3=CCCCC3)cc(C)c2c1,i,i,i,i,i,i
COc1ccc(NC(=O)Cn2nnc(-c3ccccc3NC(=O)c3cccs3)n2)cc1,i,i,i,i,i,i
Cc1ccccc1OCC(=O)Nc1sc(C(=O)Nc2cccc(C)c2C)c(C)c1C#N,nt,i,i,102.5,i,i
COc1ccc2c(c1)SCCC2=O,i,i,i,34.3,i,i
COC(=O)c1cc(NS(=O)(=O)c2ccc(C)c3ccccc23)ccc1N1CCOCC1,nt,i,nt,nt,nt,nt
CCOCCCNC(=S)N(Cc1ccco1)Cc1cc2cc3c(cc2[nH]c1=O)OCCO3,i,i,nt,nt,i,nt
SMILES,Insulin prom inh,Mdm2 ligase inh,Yeast growth inh,Measles CPE,RAM inhibit,Yeast life ext
CCC1(C)CC(=O)N(c2ccc(C(=O)O)c(O)c2)C1=O (stereo not given),i,i,i,35.7,i,i
CN(CC(=O)N1CCCCC1)S(=O)(=O)c1cccc2cccnc12,85.7,i,i,i,i,i
Cc1ccccc1CN1CCN(S(=O)(=O)c2ccc(F)cc2)CC1,i,i,i,i,i,i
c1ccc(-c2nc3nonc3nc2-c2ccccc2)cc1,nt,i,70,i,i,i
CCCCCCC(=O)NC(Nc1ccc(S(N)(=O)=O)cc1)C(Cl)(Cl)Cl (stereo not given),i,i,i,32.4,i,i
COc1ccc(C(=O)NCC(=O)NCCc2c[nH]c3ccccc23)cc1OC,nt,i,nt,nt,i,nt
Cc1ccc(-c2cn3cccc(C)c3n2)cc1,72.7,i,nt,nt,i,nt
